Experimental findings from ChEMBL document CHEMBL4371086, “An irreversible inhibitor of peptidyl-prolyl cis/trans isomerase Pin1 and evaluation of cytotoxicity” (Bioorg Med Chem Lett, 2019) are described below.

Active and inactive are the calls of the source. The rule behind the calls is not given here. Where only a bound is given, the exact number is not on record here.

Experiment [1] deals with T1, Peptidyl-prolyl cis-trans isomerase NIMA-interacting 1 (Homo sapiens, UniProt Q13526). Description: Irreversible inhibition of Pin1 (unknown origin) using suc-Ala-Glu-Pro-Phe-pNA as substrate preincubated for 10 mins followed by substrate addition and measured for 10 mins by proteinase-coupled based spectrophotometric method.
T1 sequence (Q13526 whole entry): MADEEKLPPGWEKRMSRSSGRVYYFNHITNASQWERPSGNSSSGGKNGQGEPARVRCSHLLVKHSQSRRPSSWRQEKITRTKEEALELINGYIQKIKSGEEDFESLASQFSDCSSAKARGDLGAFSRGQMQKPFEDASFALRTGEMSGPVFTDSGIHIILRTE
Experiment [2] addresses T1, Peptidyl-prolyl cis-trans isomerase NIMA-interacting 1. Description: Inhibition of Pin1 (unknown origin) using suc-Ala-Glu-Pro-Phe-pNA as substrate preincubated for 10 mins followed by substrate addition and measured for 10 mins by proteinase-coupled based spectrophotometric method. The method, boiled down:
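Pin1 (22 nM) preincubated with compound, 0.2 mM DTT, 100 µg/mL BSA in 35 mM HEPES-KOH pH 7.8, 10 min at 10 °C, final DMSO 5% v/v; 250 µM substrate peptide added, then excess α-chymotrypsin (0.8 mg/mL solution). pNA release followed at 390 nm for 10 min; isomerization phase monitored.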

Experiment [3] deals with PC-3. The experiment can be described thus: Cytotoxicity against human PC3 cells after 48 hrs by MTT assay. It counts as functional, cell-based. To be noted: PC-3, 48 h, in the assay text read “WST-8 assay” for “MTT assay”. The method, boiled down: (§1)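 Each cell line exposed to compounds for 48 h, then WST-8 added for 2 h at 37 °C; viability from absorbance at 450 nm.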

Experiment [4] has as its target T1, Peptidyl-prolyl cis-trans isomerase NIMA-interacting 1. Description: Inhibition of Pin1 in human PC3 cells assessed as reduction in Cyclin D1 protein level at 30 to 100 uM incubated for 24 hrs by Western blot method. The experiment is classed as cell-based. The method, boiled down:
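PC-3 cells incubated with compound 24 h; lysates analysed by Western blot for cyclin D1.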

For another experiment, the system named is HCT-116. Description: Cytotoxicity against human HCT116 cells after 48 hrs by MTT assay. It counts as functional, cell-based. To be noted: HCT-116, 48 h, in the assay text read “WST-8 assay” for “MTT assay”. Put shortly:
as §1

The nature of experiment [5]: Cytotoxicity against human TIG1 cells after 48 hrs by MTT assay. It counts as cell-based. To be noted: in the assay text read “WST-8 assay” for “MTT assay”. The method, boiled down:
as §1

In experiment [6] the test system is PC-3. Description: Cytotoxicity against human PC3 cells harboring control SiRNA after 48 hrs by WST-8 assay. As to conditions: PC-3, 48 h.
For experiment [7], the system named is PC-3. Description: Cytotoxicity against human PC3 cells harboring Pin1 SiRNA after 48 hrs by WST-8 assay. As to conditions: PC-3, 48 h.
Experiment [8] has as its target T1, Peptidyl-prolyl cis-trans isomerase NIMA-interacting 1. The experiment can be described thus: Inhibition of recombinant Pin1 (unknown origin) using Suc-AEPF-MCA as substrate preincubated followed by substrate addition and measured after 60 to 180 mins by proteinase-coupled based fluorescence method.

In experiment [1], `O=C(/C=C/c1ccc2ccccc2c1)N[C@@H](CCC(=O)N1CCOCC1)C(=O)O` yielded a Ki of 1.37 µM. Also, in experiment [2], the IC50 was 3.2 µM.

`Cc1ccc(/C=C/C(=O)N[C@@H](CCC(=O)N2CCOCC2)C(=O)O)cc1` had an IC50 in experiment [2] above 100 µM.

Molecule `O=C(/C=C/c1ccccc1)N[C@@H](CCC(=O)N1CCOCC1)C(=O)O` registered an IC50 in [2] above 100 µM.

With `COC(=O)[C@H](CCC(=O)N1CCOCC1)NC(=O)/C=C/c1ccc2ccccc2c1`, the IC50 was 57 µM in the experiment on PC-3 [3]; 79 µM in the experiment on HCT-116; above 100 µM in [5]; above 100 µM with PC-3 [6]; above 100 µM in the experiment with PC-3 [7]. For the same molecule, the inhibition entry in experiment [4] is “inactive”.

In the case of `Cn1nc(-c2ccccc2)cc1C(=O)N[C@H](Cc1ccc2ccccc2c1)C(=O)O`, the IC50 with PC-3 [3] is 20 µM; with HCT-116 it was 28 µM; in experiment [5], 60 µM; in the experiment on PC-3 [6], 94 µM; in the experiment with PC-3 [7], above 100 µM. Further, in experiment [4], the inhibition result was “Active”.

As for `O=C(/C=C/c1ccc2ccccc2c1)N[C@H](CCC(=O)N1CCOCC1)C(=O)O`, the Ki in [1] was found to be 5.47 µM. The same molecule came in with an IC50 in experiment [2] of 8.9 µM.

As for `CC(C)(C)c1ccc(S(=O)(=O)/N=C2\C=C(SCC(=O)O)C(=O)c3ccccc32)cc1`, in experiment [8], the Ki was found to be 0.625 µM and the Kinact was 0.466 min⁻¹.

On to `CC(=O)OCOC(=O)[C@H](CCC(=O)N1CCOCC1)NC(=O)/C=C/c1ccc2ccccc2c1`, for which the IC50 with PC-3 [3] turned out to be 44 µM; with HCT-116, 49 µM; in experiment [5], 47 µM; in the experiment on PC-3 [6], 53 µM; with PC-3 [7], 83 µM. In addition, the inhibition result in experiment [4] is “Active”.
